Assay results reported in ChEMBL document CHEMBL4406859, “Antitumor and antiviral activities of 4-substituted 1,2,3-triazolyl-2,3-dibenzyl-L-ascorbic acid derivatives” (Eur J Med Chem, 2019).
Active and inactive are the calls of the source. No cut-off for these calls is given here.

Key:
[1] = tested on: Human alphaherpesvirus 3; assay: Antiviral activity against thymidine kinase positive Varicella zoster virus infected in human HELF cells assessed as reduction in virus-induced cytopathogenicity incubated for 7 days by Giemsa staining based microscopic analysis; assay type: functional, organism-based; conditions: Human alphaherpesvirus 3, HELF, 168 h
[2] = tested on: Human alphaherpesvirus 1; assay: Antiviral activity against Herpes simplex virus 1 KOS infected in human HELF cells assessed as reduction in virus-induced cytopathogenicity incubated for 7 days by microscopic analysis; assay type: functional, organism-based; conditions: strain KOS
[3] = tested on: Influenza A virus; assay: Antiviral activity against Influenza A virus (A/Ned/378/05(H1N1)) infected in dog MDCK cells assessed as reduction in virus-induced cytopathogenicity incubated for 7 days by microscopic analysis; assay type: functional, organism-based
[4] = tested on: Coxsackievirus B4; assay: Antiviral activity against Human coxsackievirus B4 infected in vero cells assessed as reduction in virus-induced cytopathogenicity incubated for 7 days by microscopic analysis; assay type: functional, organism-based
[5] = Cytotoxicity against human HELF cells assessed as reduction in cell viability incubated for 3 days by coulter counter method; assay type: cell-based; conditions: 72 h
Summary of the method: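 HEL cells seeded at 5 x 10^3/well and allowed to proliferate 24 h, then exposed to graded compound concentrations for 3 days at 37 °C. Cell number counted with a Coulter counter.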

[6] = Cytotoxicity against human HELF cells assessed as minimum cytotoxic concentration by observing alteration in cell morphology incubated for 3 days by microscopic analysis; assay type: cell-based; conditions: HELF cells
Summary of the method: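 Read-out is the minimum cytotoxic concentration (MCC): the lowest compound concentration giving a microscopically detectable change in cell morphology. Measured on confluent human embryonic lung (HEL) fibroblast cultures exposed to a range of compound concentrations.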

[7] = tested on: HeLa; assay: Antiproliferative activity against human HeLa cells assessed as reduction in cell viability incubated for 72 hrs by MTT assay; assay type: functional, cell-based
Summary of the method: (§1)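 Cells (ATCC) grown in DMEM with 10 FBS, penicillin/streptomycin, 2 mM glutamine, 37 °C, 5 CO2. 5000 cells/well seeded; after 24 h, freshly prepared dilutions at five concentrations (0.01–100 μM) added for 72 h. MTT read-out; absorbance converted to percentage growth by NIH formulas. Two experiments in quadruplicate; IC50 by linear regression.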

[8] = tested on: SW-620; assay: Antiproliferative activity against human SW620 cells assessed as reduction in cell viability incubated for 72 hrs by MTT assay; assay type: functional, cell-based; conditions: SW-620, 72 h; summary of the method: as §1
[9] = tested on: HepG2; assay: Antiproliferative activity against human HepG2 cells assessed as reduction in cell viability incubated for 72 hrs by MTT assay; assay type: functional, cell-based; conditions: HepG2, 72 h; summary of the method: as §1
[10] = tested on: Human alphaherpesvirus 2; assay: Antiviral activity against Herpes simplex virus 2 G infected in human HELF cells assessed as reduction in virus-induced cytopathogenicity incubated for 7 days by microscopic analysis; assay type: functional, organism-based
[11] = tested on: Influenza B virus; assay: Antiviral activity against Influenza B virus (B/Ned/537/05) infected in dog MDCK cells assessed as reduction in virus-induced cytopathogenicity incubated for 7 days by MTS assay; assay type: functional, organism-based; conditions: for EC50: 168 h
[12] = tested on: Cytomegalovirus; assay: Antiviral activity against Cytomegalovirus AD169 infected in human HELF cells assessed as reduction in virus-induced cytopathogenicity incubated for 7 days by Giemsa staining based microscopic analysis; assay type: functional, organism-based; conditions: Human betaherpesvirus 5, AD169, HELF, 168 h
Summary of the method: (§2)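 Confluent HEL fibroblasts infected with CMV (Davis or AD-169) at 100 PFU/well for 2 h. Residual virus removed, then medium with graded compound concentrations added (duplicate). Incubated 7 days at 37 °C. Cytopathogenicity scored microscopically after ethanol fixation and Giemsa staining. EC50 read from plots of % cytopathogenicity versus concentration.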

[13] = tested on: Human alphaherpesvirus 1; assay: Antiviral activity against Herpes simplex virus 1 TK-KOS-ACV infected in human HELF cells assessed as reduction in virus-induced cytopathogenicity incubated for 7 days by microscopic analysis; assay type: functional, organism-based
[14] = tested on: Human coronavirus 229E; assay: Antiviral activity against Human coronavirus 229E infected in human HELF cells assessed as reduction in virus-induced cytopathogenicity incubated for 7 days by microscopic analysis; assay type: functional, organism-based
[15] = tested on: A549; assay: Antiproliferative activity against human A549 cells assessed as reduction in cell viability incubated for 72 hrs by MTT assay; assay type: functional, cell-based; conditions: A549, 72 h; summary of the method: as §1
[16] = tested on: Reovirus sp.; assay: Antiviral activity against Reovirus infected in vero cells assessed as reduction in virus-induced cytopathogenicity incubated for 7 days by microscopic analysis; assay type: functional, organism-based
[17] = tested on: Influenza A virus H3N2; assay: Antiviral activity against Influenza A virus (A/HK/7/87(H3N2)) infected in dog MDCK cells assessed as reduction in virus-induced cytopathogenicity incubated for 7 days by microscopic analysis; assay type: functional, organism-based; conditions: A/Hong Kong/7/1987(H3N2); for EC50: 168 h
[18] = tested on: Human alphaherpesvirus 3; assay: Antiviral activity against thymidine kinase deficient Varicella zoster virus infected in human HELF cells assessed as reduction in virus-induced cytopathogenicity incubated for 7 days by Giemsa staining based microscopic analysis; assay type: functional, organism-based; conditions: Human alphaherpesvirus 3, HELF, 168 h
[19] = tested on: Influenza A virus H3N2; assay: Antiviral activity against Influenza A virus (A/HK/7/87(H3N2)) infected in dog MDCK cells assessed as reduction in virus-induced cytopathogenicity incubated for 7 days by MTS assay; assay type: functional, organism-based; conditions: A/Hong Kong/7/1987(H3N2); for EC50: 168 h
[20] = tested on: Influenza B virus; assay: Antiviral activity against Influenza B virus (B/Ned/537/05) infected in dog MDCK cells assessed as reduction in virus-induced cytopathogenicity incubated for 7 days by microscopic analysis; assay type: functional, organism-based; conditions: for EC50: 168 h
[21] = tested on: Influenza A virus; assay: Antiviral activity against Influenza A virus (A/Ned/378/05(H1N1)) infected in dog MDCK cells assessed as reduction in virus-induced cytopathogenicity incubated for 7 days by MTS assay; assay type: functional, organism-based
[22] = tested on: Human adenovirus 2; assay: Antiviral activity against Human adenovirus 2 infected in human HELF cells assessed as reduction in virus-induced cytopathogenicity incubated for 7 days by microscopic analysis; assay type: functional, organism-based
[23] = tested on: Sindbis virus; assay: Antiviral activity against Sindbis virus infected in vero cells assessed as reduction in virus-induced cytopathogenicity incubated for 7 days by microscopic analysis; assay type: functional, organism-based
[24] = tested on: MCF7; assay: Antiproliferative activity against human MCF7 cells assessed as reduction in cell viability incubated for 72 hrs by MTT assay; assay type: functional, cell-based; conditions: MCF7, 72 h; summary of the method: as §1
[25] = tested on: HCT-116; assay: Antiproliferative activity against human HCT116cells assessed as reduction in cell viability incubated for 72 hrs by MTT assay; assay type: functional, cell-based; conditions: HCT-116, 72 h; summary of the method: as §1
[26] = tested on: CFPAC-1; assay: Antiproliferative activity against human CFPAC-1 cells assessed as reduction in cell viability incubated for 72 hrs by MTT assay; assay type: functional, cell-based; conditions: Homo sapiens, CFPAC-1, 72 h; read-out: IC50; summary of the method: as §1
[27] = tested on: Cytomegalovirus; assay: Antiviral activity against Cytomegalovirus Davis infected in human HELF cells assessed as reduction in virus-induced cytopathogenicity incubated for 7 days by Giemsa staining based microscopic analysis; assay type: functional, organism-based; conditions: Human betaherpesvirus 5, Davis, 168 h; summary of the method: as §2
[28] = tested on: HFF; assay: Cytotoxicity against human HFF cells assessed as reduction in cell viability incubated for 72 hrs by MTT assay; assay type: cell-based; summary of the method: as §1
[29] = tested on: MDCK; assay: Cytotoxicity against dog MDCK cells assessed as reduction in cell viability incubated for 3 days by coulter counter method; assay type: cell-based, Canis lupus familiaris; conditions: mdck, 72 h
[30] = Cytotoxicity against dog MDCK cells assessed as minimum cytotoxic concentration by observing alteration in cell morphology incubated for 3 days by microscopic analysis; assay type: cell-based, Canis lupus familiaris
[31] = Influenza A virus, A/Ned/378/05(H1N1), MDCK, 168 h

| SMILES | EC50 [1] | Activity [2] | Activity [3] | Activity [4] | CC50 [5] | MCC at 72 h [6] | IC50 [7] | IC50 [8] | IC50 [9] | Activity [10] | Activity [11] | EC50 [12] | Activity [13] | Activity [14] | IC50 [15] | Activity [16] | Activity [17] | EC50 [18] | Activity [19] | Activity [20] | also measured |
| --- | --- | --- | --- | --- | --- | --- | --- | --- | --- | --- | --- | --- | --- | --- | --- | --- | --- | --- | --- | --- | --- |
| COc1ccc(-c2cn(C/C=C3\OC(=O)C(OCc4ccccc4)=C3OCc3ccccc3)nn2)cc1 | > 100 µM | inactive | inactive | inactive | > 100 µM | > 100 µM | > 100 µM | > 100 µM | > 100 µM | inactive | inactive | 20 µM | inactive | inactive | > 100 µM | inactive | inactive | > 100 µM | inactive | inactive | Activity [21]: inactive; Activity [22]: inactive; Activity [23]: inactive; IC50 [24]: 39.1 µM; IC50 [25]: > 100 µM; IC50 [26]: > 100 µM; EC50 [27]: 5.74 µM; IC50 [28]: > 100 µM |
| CC(=O)N[C@H]1[C@H]([C@H](O)[C@H](O)CO)OC(C(=O)O)=C[C@@H]1N=C(N)N [ZANAMIVIR] |  |  |  |  |  |  |  |  |  |  |  |  |  |  |  |  |  |  |  |  | CC50 [29]: ≥ 100 µM; EC50 [11]: 0.4 µM; EC50 [17]: 0.4 µM; MCC at 72 h [30]: > 100 µM; EC50 [19]: 0.01 µM; EC50 [20]: 0.4 µM |
| CC(N)C12CC3CC(CC(C3)C1)C2 (stereo not given) [RIMANTADINE] |  |  |  |  |  |  |  |  |  |  |  |  |  |  |  |  |  |  |  |  | EC50 [3, 31]: > 200 µM; CC50 [29]: > 200 µM; EC50 [11]: > 200 µM; EC50 [17]: 0.01 µM; MCC at 72 h [30]: > 200 µM; EC50 [19]: 0.01 µM; EC50 [20]: > 200 µM; EC50 [21, 31]: > 200 µM |
| O=C1O/C(=C\Cn2cc(-c3cccc(O)c3)nn2)C(OCc2ccccc2)=C1OCc1ccccc1 | 11.6 µM | inactive | inactive | inactive | 11.1 µM | 100 µM | 74.8 µM | 69.8 µM | 61.7 µM | inactive | inactive | 9.36 µM | inactive | inactive | 23.3 µM | inactive | inactive | 14.7 µM | inactive | inactive | Activity [21]: inactive; Activity [22]: inactive; Activity [23]: inactive; IC50 [24]: 27.8 µM; IC50 [25]: 63.6 µM; IC50 [26]: 33.7 µM; EC50 [27]: 8.94 µM; IC50 [28]: 42.6 µM |
